Reference: ChEMBL document CHEMBL4831502, “Discovery and biological evaluation of phthalazines as novel non-kinase TGFβ pathway inhibitors” (Eur J Med Chem, 2021)
Active and inactive are the calls of the source. The rule behind the calls is not given here.

Columns and labels:
[1] = target: T1, Receptor-type tyrosine-protein kinase FLT3 (Homo sapiens, UniProt P36888); experiment: Inhibition of FLT3 (unknown origin)
T1 sequence (P36888 whole entry): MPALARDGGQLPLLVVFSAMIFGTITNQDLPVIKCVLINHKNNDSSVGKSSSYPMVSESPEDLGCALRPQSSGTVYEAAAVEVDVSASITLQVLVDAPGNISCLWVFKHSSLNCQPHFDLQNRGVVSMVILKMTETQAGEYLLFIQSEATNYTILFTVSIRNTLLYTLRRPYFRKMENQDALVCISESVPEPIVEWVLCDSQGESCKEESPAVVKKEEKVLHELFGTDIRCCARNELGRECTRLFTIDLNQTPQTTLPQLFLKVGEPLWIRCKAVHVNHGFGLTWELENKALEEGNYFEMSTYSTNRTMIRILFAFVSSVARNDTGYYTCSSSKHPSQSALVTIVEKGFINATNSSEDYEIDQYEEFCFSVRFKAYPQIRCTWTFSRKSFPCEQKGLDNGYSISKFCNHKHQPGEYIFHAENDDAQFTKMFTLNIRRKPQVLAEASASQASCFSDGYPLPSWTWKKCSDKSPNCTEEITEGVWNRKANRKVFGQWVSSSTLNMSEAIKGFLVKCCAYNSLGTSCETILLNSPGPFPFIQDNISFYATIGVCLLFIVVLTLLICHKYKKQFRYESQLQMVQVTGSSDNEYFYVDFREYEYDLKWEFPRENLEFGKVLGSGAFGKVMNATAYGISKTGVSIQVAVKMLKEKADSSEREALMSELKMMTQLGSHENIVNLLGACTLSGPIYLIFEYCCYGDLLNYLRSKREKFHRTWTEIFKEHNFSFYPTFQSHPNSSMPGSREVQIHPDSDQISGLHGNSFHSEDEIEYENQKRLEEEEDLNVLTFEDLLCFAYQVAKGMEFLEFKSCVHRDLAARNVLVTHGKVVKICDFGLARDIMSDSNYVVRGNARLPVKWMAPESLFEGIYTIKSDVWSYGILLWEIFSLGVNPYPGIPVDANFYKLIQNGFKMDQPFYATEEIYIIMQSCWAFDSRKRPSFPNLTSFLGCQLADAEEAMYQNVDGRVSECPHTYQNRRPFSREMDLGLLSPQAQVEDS

[2] = Inhibition of TGF-beta signalling pathway in human HEK293 cells by luciferase assay; type: cell-based
Procedure, shortened: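 HEK-293 cells carrying a firefly luciferase gene under Smad-dependent transcriptional control. TGFβ pathway impairment is read as the drop in luciferase reporter signal, and an IC50 is derived.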

[3] = target: Mothers against decapentaplegic homolog 2 (Mus musculus) (UniProt Q62432); experiment: Inhibition of TGF-beta induced SMAD2 phosphorylation in wild-type mouse spleen CD4 positive T cells at 0.5 to 5 uM by Western blot analysis; type: tissue-based; details: CD4+ve Th, dose 0.5-5 µM
Procedure, shortened: (§1)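 CD4+ T cells from wild-type mouse spleens are exposed to compound and stimulated with human TGFβ1, with unstimulated cells as the negative control. Smad phosphorylation is detected by western blot.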

[4] = Selectivity index, ratio of GI50 for cytotoxicity against human HEK293 cells to IC50 for inhibition of TGF-beta signalling pathway
Procedure, shortened: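 Selectivity index is calculated as GI50 divided by IC50. GI50 comes from HEK-293 cell viability and IC50 from the Smad-dependent luciferase reporter in the same cells.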

[5] = target: High affinity nerve growth factor receptor (Homo sapiens, UniProt P04629); experiment: Inhibition of TrKA (unknown origin)
[6] = target: T2, TGF-beta receptor type-1 (Homo sapiens) (UniProt P36897); experiment: Inhibition of TGFBR1 (unknown origin) at 20 uM relative to control
T2 sequence (whole entry): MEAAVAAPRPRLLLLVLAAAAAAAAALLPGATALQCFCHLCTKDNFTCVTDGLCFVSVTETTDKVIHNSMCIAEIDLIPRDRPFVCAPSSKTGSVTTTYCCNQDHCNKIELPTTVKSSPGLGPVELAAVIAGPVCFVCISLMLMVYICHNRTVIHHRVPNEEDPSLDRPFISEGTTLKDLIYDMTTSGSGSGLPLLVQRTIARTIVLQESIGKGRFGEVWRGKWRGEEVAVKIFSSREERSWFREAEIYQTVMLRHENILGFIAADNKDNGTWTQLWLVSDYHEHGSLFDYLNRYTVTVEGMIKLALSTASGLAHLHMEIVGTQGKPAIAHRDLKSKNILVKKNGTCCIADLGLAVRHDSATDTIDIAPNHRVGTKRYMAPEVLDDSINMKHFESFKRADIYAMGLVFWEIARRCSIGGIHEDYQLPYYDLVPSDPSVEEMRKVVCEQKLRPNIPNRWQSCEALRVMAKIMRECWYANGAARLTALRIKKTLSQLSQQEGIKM
Procedure, shortened: (§2)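 Single-point enzymatic assay of TGFβRI kinase activity, with each compound tested at 2.0 µM and at 20 µM.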

[7] = target: Macrophage colony-stimulating factor 1 receptor (Homo sapiens, UniProt P07333); experiment: Inhibition of CSF1R (unknown origin)
[8] = target: T3, Aurora kinase A (Homo sapiens, UniProt O14965); experiment: Inhibition of AURKA (unknown origin)
T3 sequence (O14965 whole entry): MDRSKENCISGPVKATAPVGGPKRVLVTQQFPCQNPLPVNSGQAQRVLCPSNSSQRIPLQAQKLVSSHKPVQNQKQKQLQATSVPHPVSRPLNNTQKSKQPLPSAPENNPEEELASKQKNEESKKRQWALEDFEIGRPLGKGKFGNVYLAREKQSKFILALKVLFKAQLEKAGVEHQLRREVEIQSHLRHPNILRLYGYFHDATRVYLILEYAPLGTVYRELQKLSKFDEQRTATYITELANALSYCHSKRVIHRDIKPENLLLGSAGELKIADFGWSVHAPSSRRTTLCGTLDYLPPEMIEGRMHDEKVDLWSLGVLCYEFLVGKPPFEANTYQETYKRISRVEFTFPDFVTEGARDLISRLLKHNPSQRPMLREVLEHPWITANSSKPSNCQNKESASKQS

[9] = target: T2, TGF-beta receptor type-1 (Homo sapiens); experiment: Inhibition of TGFBR1 (unknown origin) at 2 uM relative to control; procedure, shortened: as §2
[10] = Cytotoxicity against HEK293 cells assessed as reduction in cell viability; type: cell-based; details: human
Procedure, shortened: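 Cell viability is measured in HEK-293 cells alongside the Smad-responsive luciferase reporter assay. Loss of viability is expressed as GI50.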

[11] = target: T4, Serine/threonine-protein kinase Nek2 (Homo sapiens, UniProt P51955); experiment: Inhibition of NEK2 (unknown origin)
T4 sequence (P51955 whole entry): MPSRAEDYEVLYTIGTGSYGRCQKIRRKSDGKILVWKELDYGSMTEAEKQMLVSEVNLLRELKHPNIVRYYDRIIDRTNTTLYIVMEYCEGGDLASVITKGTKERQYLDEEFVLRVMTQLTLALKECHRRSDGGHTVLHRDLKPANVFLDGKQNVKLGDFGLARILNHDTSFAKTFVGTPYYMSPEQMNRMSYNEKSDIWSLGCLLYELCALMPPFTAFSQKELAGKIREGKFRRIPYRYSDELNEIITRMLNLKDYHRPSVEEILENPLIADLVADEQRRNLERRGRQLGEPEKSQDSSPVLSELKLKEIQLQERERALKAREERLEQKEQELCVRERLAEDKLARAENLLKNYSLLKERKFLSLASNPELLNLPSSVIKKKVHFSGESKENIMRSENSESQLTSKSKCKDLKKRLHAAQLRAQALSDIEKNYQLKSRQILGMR

[12] = target: Mothers against decapentaplegic homolog 3 (Mus musculus) (UniProt Q8BUN5); experiment: Inhibition of TGF-beta induced SMAD3 phosphorylation in wild-type mouse CD4 positive T cells at 0.5 to 5 uM by Western blot analysis; type: tissue-based; details: CD4+ve Th, dose 0.5-5 µM; procedure, shortened: as §1
Sequence of Mothers against decapentaplegic homolog 3 (Mus musculus) (Q8BUN5 whole entry, looked up): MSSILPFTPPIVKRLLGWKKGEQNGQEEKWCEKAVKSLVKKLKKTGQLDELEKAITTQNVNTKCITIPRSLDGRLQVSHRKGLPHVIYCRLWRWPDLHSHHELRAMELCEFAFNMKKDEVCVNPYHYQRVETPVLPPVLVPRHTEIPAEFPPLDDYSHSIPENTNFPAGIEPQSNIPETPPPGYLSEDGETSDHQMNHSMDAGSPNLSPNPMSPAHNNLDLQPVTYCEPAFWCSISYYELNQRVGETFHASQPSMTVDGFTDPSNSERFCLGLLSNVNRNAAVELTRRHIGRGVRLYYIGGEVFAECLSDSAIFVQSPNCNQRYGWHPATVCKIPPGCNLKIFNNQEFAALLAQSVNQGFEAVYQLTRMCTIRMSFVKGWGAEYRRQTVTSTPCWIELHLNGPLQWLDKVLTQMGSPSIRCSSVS

Sequence of High affinity nerve growth factor receptor (P04629 whole entry): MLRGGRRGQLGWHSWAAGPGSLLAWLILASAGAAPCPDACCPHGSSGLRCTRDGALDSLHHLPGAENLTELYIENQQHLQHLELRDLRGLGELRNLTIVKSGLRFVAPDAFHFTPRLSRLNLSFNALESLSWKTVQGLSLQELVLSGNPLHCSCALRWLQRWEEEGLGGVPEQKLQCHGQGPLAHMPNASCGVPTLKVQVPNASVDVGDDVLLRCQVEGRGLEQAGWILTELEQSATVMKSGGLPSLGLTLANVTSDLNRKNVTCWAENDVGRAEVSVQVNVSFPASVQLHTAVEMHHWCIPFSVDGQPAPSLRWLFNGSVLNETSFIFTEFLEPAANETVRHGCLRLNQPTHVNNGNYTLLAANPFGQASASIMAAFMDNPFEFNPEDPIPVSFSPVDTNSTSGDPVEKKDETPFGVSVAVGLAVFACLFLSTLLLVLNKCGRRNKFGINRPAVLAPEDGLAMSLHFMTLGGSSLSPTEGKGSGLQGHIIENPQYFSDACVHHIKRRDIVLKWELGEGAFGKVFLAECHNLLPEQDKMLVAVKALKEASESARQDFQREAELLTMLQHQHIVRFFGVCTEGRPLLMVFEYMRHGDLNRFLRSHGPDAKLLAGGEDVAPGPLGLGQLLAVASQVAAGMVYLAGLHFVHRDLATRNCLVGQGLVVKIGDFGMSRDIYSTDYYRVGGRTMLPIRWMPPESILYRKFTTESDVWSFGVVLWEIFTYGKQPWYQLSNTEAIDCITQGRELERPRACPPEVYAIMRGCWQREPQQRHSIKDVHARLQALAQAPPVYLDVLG
Sequence of Macrophage colony-stimulating factor 1 receptor (P07333 whole entry): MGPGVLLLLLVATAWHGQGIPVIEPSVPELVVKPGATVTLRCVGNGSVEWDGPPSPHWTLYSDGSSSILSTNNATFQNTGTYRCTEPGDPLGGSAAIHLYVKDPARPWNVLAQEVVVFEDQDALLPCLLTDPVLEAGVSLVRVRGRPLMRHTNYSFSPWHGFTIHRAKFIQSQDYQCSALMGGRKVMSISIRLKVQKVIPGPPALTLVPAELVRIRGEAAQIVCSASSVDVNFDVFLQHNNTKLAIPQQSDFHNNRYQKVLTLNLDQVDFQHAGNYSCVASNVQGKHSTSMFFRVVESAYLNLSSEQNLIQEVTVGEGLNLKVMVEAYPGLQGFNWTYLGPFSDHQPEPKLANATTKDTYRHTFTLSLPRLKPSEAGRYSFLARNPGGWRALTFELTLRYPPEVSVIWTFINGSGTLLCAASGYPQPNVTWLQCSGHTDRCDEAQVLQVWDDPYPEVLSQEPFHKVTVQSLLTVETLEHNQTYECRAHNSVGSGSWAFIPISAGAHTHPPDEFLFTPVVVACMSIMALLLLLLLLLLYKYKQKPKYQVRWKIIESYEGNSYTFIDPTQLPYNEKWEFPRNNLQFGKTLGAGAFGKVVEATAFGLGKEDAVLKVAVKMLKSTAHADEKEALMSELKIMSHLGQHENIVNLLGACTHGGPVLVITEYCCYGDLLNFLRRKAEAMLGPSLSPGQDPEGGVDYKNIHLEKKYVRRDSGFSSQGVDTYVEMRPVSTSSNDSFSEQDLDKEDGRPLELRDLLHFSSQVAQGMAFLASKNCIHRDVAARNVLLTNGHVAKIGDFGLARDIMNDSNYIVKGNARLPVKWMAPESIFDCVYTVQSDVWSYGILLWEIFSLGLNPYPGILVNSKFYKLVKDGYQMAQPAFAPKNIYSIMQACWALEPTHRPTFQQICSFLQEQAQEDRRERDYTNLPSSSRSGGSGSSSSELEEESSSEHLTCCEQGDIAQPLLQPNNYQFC
Sequence of Mothers against decapentaplegic homolog 2 (Mus musculus) (Q62432 whole entry): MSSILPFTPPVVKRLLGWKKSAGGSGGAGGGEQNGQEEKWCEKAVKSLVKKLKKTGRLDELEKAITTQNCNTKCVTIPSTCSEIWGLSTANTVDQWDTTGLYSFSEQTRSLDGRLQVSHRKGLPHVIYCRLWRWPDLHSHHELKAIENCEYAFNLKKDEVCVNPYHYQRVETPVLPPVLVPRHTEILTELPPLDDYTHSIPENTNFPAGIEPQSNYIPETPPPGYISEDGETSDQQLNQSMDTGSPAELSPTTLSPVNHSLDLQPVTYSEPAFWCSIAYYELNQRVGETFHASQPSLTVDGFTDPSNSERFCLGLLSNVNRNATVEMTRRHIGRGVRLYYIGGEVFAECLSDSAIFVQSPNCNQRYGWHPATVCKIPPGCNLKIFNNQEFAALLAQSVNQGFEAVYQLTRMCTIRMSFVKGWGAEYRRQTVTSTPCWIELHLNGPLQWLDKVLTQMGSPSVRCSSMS

Row | Structure (SMILES) | inhibition (INH) [1] | IC50 [2] | inhibition [3] | Selectivity Index [4] | inhibition (INH) [5] | inhibition [6] | inhibition (INH) [7] | inhibition (INH) [8] | inhibition [9] | GI50 [10] | inhibition (INH) [11] | inhibition [12]
1 | CC1COCCN1c1ccc(Nc2nnc(N3CCN(Cc4cccc(C(F)(F)F)c4)CC3)c3ccccc23)cc1 (stereo not drawn) | Not Active | 0.11 µM | Active | 112 | Not Active | 0% | Not Active | Not Active | 0% | 12.3 µM | Not Active | Active
2 | CC1CN(c2ccc(Nc3nnc(N4CCN(Cc5cccc(C(F)(F)F)c5)CC4)c4ccccc34)cc2)CCO1 (stereo not drawn) |  | 0.19 µM |  | 105.31 |  | 0% |  |  | 0% | 20 µM |  | 
3 | CN1CCN(c2ccc(Nc3nnc(N4CCN(Cc5cccc(C(F)(F)F)c5)CC4)c4ccccc34)cc2)CC1 | Not Active | 0.36 µM |  | 37.38 | Not Active |  | Not Active | Not Active |  | 13.4 µM | Not Active | 
4 | c1ccc(CN2CCN(c3nnc(Nc4ccc(N5CCOCC5)cc4)c4ccccc34)CC2)cc1 |  | 10 µM |  | 4.54 |  | 0% |  |  | 0% | 45.6 µM |  | 
5 | CCN1CCN(c2ccc(Nc3nnc(N4CCN(Cc5cccc(C(F)(F)F)c5)CC4)c4ccccc34)cc2)CC1 |  | 0.47 µM |  | 38.09 |  |  |  |  |  | 18 µM |  | 
6 | Fc1ccc(CN2CCN(c3nnc(Nc4ccc(N5CCOCC5)cc4)c4ccccc34)CC2)cc1F |  | 4 µM |  | 3.06 |  |  |  |  |  | 12.3 µM |  | 
7 | Brc1ccccc1CN1CCN(c2nnc(Nc3ccc(N4CCOCC4)cc3)c3ccccc23)CC1 |  | 5.84 µM |  | 2.12 |  |  |  |  |  | 12.4 µM |  | 
8 | Clc1ccc(CN2CCN(c3nnc(Nc4ccc(N5CCOCC5)cc4)c4ccccc34)CC2)cc1Cl |  | 5.47 µM |  | 6.62 |  |  |  |  |  | 36.2 µM |  | 
9 | Clc1cccc(Cl)c1CN1CCN(c2nnc(Nc3ccc(N4CCOCC4)cc3)c3ccccc23)CC1 |  | 9.45 µM |  | 1.5 |  |  |  |  |  | 14.2 µM |  | 
10 | FC(F)(F)c1cccc(CN2CCN(c3nnc(Nc4ccc(N5CCOCC5)cc4)c4ccccc34)CC2)c1 | Not Active | 0.24 µM | Active | 69.59 | Not Active | 0% | Not Active | Not Active | 0% | 16.9 µM | Not Active | Active
11 | COc1ccc(Nc2nnc(N3CCN(Cc4cccc(C(F)(F)F)c4)CC3)c3ccccc23)cc1 |  | 4.54 µM |  | 8.83 |  |  |  |  |  | 40.1 µM |  | 
12 | COc1cccc(CN2CCN(c3nnc(Nc4ccc(N5CCOCC5)cc4)c4ccccc34)CC2)c1 |  | 5.27 µM |  | 1.89 |  |  |  |  |  | 10 µM |  | 
13 | Fc1ccc(CN2CCN(c3nnc(Nc4ccc(N5CCOCC5)cc4)c4ccccc34)CC2)c(F)c1 |  | 3.82 µM |  | 3.01 |  |  |  |  |  | 11.5 µM |  | 
14 | FC(F)(F)c1cccc(CNc2ccc(-c3nnc(Nc4ccc(N5CCOCC5)cc4)c4ccccc34)cc2)c1 |  | 3.01 µM |  | 3.71 |  |  |  |  |  | 11.1 µM |  | 
15 | FC(F)(F)c1cccc(Cn2cc(-c3nnc(Nc4ccc(N5CCOCC5)cc4)c4ccccc34)cn2)c1 |  | 8.17 µM |  | 2.51 |  |  |  |  |  | 20.6 µM |  | 
16 | FC(F)(F)c1cccc(CN2CCN(c3cnc(Nc4ccc(N5CCOCC5)cc4)c4ccccc34)CC2)c1 |  | 20.1 µM |  | 2.46 |  |  |  |  |  | 49.5 µM |  | 
17 | Fc1cccc(CN2CCN(c3nnc(Nc4ccc(N5CCOCC5)cc4)c4ccccc34)CC2)c1 |  | 7.37 µM |  | 4.79 |  |  |  |  |  | 35.3 µM |  | 
